ChEMBL document CHEMBL3414491, “Synthesis and antitumor activities evaluation of m-(4-morpholinoquinazolin-2-yl)benzamides in vitro and in vivo” (Eur J Med Chem, 2015)
Blank lines part the entries; values can stand above or below the compound they belong to. Activity calls are given as the source filed them. The calls are words filed in the database; no cut-off is given here.

Experiments:
MCF7 = experiment: Antiproliferative activity against human MCF7 cells after 72 hrs by MTT assay; format: functional, cell-based; settings: MCF7, 72 h
In short: (§1)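 MTT: cells seeded at 1500–4000 per well, grown 24 h, then given serial dilutions (1% DMSO final) for 72 h at 37 °C. MTT was added for 4 h, formazan dissolved in DMSO and absorbance read at 490 nm. Three separate experiments in triplicate; IC50 is the concentration giving 50% cell death versus control.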

[1] = Antiproliferative activity against human HCT116 cells after 72 hrs by MTT assay; format: functional, cell-based; settings: HCT-116, 72 h; in short: as §1
[2] = Antiproliferative activity against human U87MG cells after 72 hrs by MTT assay; format: functional, cell-based, U-87MG ATCC; settings: U-87 MG; in short: as §1
A549 = experiment: Antiproliferative activity against human A549 cells after 72 hrs by MTT assay; format: functional, cell-based; settings: A549, 72 h; in short: as §1
HCT-116 [3] = experiment: Induction of nuclear fragmentation in human HCT116 cells at 0. 1 to 10 uM after 24 hrs by Hoechst staining based fluorescent microscopy; format: functional, cell-based
In short: (§2)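 HCT-116 cells (15,000 per well) were grown 24 h, then exposed to 0.1, 1 or 10 µM for 24 h; vehicle control was 0.5% DMSO. Cells were photographed under phase-contrast microscopy, then stained with Hoechst 33258 for 0.5 h at 37 °C, washed with PBS and viewed by fluorescence microscopy.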

HCT-116 [4] = experiment: Induction of chromatin condensation in human HCT116 cells at 0. 1 to 10 uM after 24 hrs by Hoechst staining based fluorescent microscopy; format: functional, cell-based; in short: as §2
[5] = biological target: PI3-kinase subunit gamma/Phosphoinositide 3-kinase regulatory subunit 5 (Homo sapiens, UniProt P48736); experiment: Inhibition of p110gamma/PIK3R5 (unknown origin) using L-alpha-phosphatidylinositol incubated for 40 mins by ADP depletion detection based luciferase assay; format: protein-complex assay
Chain of PI3-kinase subunit gamma/Phosphoinositide 3-kinase regulatory subunit 5 (P48736 whole entry): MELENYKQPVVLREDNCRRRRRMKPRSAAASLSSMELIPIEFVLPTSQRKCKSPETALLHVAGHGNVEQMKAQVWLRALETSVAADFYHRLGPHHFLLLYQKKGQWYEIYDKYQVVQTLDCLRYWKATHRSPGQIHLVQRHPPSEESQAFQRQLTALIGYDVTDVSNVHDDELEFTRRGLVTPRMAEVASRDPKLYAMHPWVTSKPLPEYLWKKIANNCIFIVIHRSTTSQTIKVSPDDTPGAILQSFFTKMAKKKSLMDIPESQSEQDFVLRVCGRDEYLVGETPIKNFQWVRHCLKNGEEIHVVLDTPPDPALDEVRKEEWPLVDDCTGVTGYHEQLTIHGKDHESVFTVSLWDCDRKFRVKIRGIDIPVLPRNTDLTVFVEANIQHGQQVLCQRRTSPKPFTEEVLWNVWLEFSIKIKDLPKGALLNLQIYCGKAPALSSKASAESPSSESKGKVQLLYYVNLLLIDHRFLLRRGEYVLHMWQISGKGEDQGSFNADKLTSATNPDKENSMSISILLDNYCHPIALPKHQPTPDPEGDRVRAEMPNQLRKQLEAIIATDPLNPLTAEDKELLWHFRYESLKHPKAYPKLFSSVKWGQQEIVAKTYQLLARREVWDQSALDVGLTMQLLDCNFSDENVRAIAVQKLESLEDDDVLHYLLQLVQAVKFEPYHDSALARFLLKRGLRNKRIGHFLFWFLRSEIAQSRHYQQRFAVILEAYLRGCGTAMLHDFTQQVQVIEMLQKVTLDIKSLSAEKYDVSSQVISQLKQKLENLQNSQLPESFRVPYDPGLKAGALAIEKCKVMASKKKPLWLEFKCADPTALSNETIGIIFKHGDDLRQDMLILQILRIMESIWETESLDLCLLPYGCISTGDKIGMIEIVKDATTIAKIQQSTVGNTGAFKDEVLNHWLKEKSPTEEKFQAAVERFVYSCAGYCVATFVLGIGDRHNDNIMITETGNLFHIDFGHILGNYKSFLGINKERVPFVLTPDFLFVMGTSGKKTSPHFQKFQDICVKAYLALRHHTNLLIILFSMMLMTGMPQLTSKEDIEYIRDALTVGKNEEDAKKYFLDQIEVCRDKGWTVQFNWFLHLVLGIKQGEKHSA
Chain of PI3-kinase subunit gamma/Phosphoinositide 3-kinase regulatory subunit 5 (Q8WYR1 whole entry, further chain): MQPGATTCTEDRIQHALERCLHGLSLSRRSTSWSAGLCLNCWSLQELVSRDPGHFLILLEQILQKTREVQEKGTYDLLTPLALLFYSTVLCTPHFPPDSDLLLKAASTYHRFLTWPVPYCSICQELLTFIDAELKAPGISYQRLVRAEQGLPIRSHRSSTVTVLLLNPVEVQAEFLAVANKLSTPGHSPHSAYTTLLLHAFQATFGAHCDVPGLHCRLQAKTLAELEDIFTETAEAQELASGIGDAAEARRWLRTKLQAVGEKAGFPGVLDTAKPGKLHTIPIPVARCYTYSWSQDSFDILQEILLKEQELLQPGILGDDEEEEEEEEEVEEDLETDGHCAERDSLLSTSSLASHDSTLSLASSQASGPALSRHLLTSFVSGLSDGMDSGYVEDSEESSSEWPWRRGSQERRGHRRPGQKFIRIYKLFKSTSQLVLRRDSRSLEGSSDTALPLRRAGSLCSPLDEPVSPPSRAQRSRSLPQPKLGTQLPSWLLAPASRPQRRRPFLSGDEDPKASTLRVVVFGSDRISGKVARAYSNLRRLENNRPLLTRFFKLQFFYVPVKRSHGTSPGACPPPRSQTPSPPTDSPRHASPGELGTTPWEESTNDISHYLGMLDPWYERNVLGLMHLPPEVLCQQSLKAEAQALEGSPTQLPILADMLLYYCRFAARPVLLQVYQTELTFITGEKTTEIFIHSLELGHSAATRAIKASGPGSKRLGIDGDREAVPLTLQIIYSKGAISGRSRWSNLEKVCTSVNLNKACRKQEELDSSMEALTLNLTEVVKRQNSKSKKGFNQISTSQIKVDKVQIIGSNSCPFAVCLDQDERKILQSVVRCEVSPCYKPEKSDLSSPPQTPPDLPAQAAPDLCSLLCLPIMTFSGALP

HCT-116 [6] = experiment: Induction of apoptosis in human HCT116 cells assessed as late apoptotic cells level at 3 uM after 24 hrs by annexin V-FITC/propidium iodide staining based flow cytometry (reference value: 3.08%); format: functional
In short: (§3)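 HCT-116 cells were seeded at 1.5 × 10⁵ per well, grown 24 h, then treated 24 h; vehicle control was 0.5% DMSO. Cells were stained with an Annexin V-FITC/PI kit and analysed by flow cytometry. Q4 = early apoptotic, Q2 = late apoptotic; apoptosis rate = Q2 + Q4. Means of three independent experiments.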

[7] = biological target: PI3-kinase p110-delta/p85-alpha (Homo sapiens, UniProt O00329); experiment: Inhibition of p110delta/p85alpha (unknown origin) using L-alpha-phosphatidylinositol incubated for 40 mins by ADP depletion detection based luciferase assay; format: protein-complex assay
Chain of PI3-kinase p110-delta/p85-alpha (P27986 whole entry): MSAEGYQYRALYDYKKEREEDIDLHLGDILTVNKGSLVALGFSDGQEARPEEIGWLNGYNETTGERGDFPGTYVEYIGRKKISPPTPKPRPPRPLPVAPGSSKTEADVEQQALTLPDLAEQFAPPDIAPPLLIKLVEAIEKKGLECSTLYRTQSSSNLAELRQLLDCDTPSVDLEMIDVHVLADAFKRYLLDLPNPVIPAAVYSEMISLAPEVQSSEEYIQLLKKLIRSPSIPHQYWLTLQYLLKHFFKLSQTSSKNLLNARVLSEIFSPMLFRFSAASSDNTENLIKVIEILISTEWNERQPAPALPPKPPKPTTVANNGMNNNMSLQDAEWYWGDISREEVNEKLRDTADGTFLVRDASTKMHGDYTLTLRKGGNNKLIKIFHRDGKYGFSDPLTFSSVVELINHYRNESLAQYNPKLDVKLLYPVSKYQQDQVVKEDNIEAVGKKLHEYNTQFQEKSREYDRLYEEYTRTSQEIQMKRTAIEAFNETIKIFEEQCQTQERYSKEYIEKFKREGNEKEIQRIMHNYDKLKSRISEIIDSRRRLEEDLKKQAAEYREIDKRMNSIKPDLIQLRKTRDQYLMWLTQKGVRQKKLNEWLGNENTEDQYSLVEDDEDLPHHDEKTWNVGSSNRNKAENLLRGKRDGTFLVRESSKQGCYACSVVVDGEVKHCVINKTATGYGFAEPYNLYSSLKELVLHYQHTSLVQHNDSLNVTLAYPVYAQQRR
Chain of PI3-kinase p110-delta/p85-alpha (O00329 whole entry): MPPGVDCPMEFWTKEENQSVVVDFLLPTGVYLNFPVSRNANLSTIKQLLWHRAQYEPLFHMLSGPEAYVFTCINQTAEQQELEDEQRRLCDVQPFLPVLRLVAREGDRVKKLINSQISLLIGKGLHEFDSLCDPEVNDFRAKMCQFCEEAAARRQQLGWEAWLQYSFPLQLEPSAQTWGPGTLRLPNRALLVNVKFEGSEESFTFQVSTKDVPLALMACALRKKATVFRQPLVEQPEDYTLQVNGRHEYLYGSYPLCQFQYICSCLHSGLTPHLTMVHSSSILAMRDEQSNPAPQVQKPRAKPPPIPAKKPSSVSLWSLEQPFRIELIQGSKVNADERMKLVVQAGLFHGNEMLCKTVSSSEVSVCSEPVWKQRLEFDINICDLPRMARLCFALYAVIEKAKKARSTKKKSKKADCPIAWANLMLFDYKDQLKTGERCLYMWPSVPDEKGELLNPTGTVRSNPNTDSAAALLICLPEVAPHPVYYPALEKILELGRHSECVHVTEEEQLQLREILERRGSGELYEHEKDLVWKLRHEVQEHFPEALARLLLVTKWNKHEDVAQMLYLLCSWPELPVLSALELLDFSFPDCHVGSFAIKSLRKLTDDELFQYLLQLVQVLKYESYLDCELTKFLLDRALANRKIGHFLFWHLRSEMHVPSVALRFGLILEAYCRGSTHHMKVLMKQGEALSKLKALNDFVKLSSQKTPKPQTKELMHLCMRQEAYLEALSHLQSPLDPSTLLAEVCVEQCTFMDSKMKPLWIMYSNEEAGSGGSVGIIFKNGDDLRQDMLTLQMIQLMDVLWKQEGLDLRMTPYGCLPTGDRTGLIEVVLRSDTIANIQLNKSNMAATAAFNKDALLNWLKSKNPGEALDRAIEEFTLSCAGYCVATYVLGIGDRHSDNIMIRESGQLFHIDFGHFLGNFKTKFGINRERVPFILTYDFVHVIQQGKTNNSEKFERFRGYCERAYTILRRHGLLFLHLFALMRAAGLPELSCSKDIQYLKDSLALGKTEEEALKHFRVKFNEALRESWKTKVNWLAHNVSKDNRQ

CCRF S-180 [8] = experiment: Antitumor activity against mouse S180 cells homografted in mouse assessed as reduction tumor weight at 30 mg/kg, po once daily for 8 days; format: functional; settings: CCRF S-180, 192 h
In short: (§4)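 Mice (19.6 g average) had 3 × 10⁶ S180 cells injected subcutaneously into the flank and were randomized into three groups of 8. From the next day they received compound in NMP/PEG400/H2O (1:8:1) orally once daily for 8 days, or solvent alone. Body weights were recorded daily. On Day 9 tumors and bodies were weighed and tumor-weight inhibitory ratios calculated.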

HCT-116 [9] = experiment: Induction of cellular morphological changes in human HCT116 cells assessed as induction of cell shrinking at 1 and 10 uM after 24 hrs by Hoechst staining based phase contrast microscopy; format: functional; in short: as §2
CCRF S-180 [10] = experiment: Antitumor activity against mouse S180 cells homografted in mouse assessed as reduction tumor weight at 15 mg/kg, po once daily for 8 days; format: functional; settings: CCRF S-180, 192 h; in short: as §4
PI3K p110 beta/p85 alpha = PI3K p110 beta/p85 alpha (Homo sapiens, UniProt P42338); experiment: Inhibition of p110beta/p85alpha (unknown origin) using L-alpha-phosphatidylinositol incubated for 40 mins by ADP depletion detection based luciferase assay; format: protein-complex assay
Chain of PI3K p110 beta/p85 alpha (P27986 whole entry, the tested form may be a part): as the sequence (P27986 whole entry) above
Chain of PI3K p110 beta/p85 alpha (P42338 whole entry, the tested form may be a part): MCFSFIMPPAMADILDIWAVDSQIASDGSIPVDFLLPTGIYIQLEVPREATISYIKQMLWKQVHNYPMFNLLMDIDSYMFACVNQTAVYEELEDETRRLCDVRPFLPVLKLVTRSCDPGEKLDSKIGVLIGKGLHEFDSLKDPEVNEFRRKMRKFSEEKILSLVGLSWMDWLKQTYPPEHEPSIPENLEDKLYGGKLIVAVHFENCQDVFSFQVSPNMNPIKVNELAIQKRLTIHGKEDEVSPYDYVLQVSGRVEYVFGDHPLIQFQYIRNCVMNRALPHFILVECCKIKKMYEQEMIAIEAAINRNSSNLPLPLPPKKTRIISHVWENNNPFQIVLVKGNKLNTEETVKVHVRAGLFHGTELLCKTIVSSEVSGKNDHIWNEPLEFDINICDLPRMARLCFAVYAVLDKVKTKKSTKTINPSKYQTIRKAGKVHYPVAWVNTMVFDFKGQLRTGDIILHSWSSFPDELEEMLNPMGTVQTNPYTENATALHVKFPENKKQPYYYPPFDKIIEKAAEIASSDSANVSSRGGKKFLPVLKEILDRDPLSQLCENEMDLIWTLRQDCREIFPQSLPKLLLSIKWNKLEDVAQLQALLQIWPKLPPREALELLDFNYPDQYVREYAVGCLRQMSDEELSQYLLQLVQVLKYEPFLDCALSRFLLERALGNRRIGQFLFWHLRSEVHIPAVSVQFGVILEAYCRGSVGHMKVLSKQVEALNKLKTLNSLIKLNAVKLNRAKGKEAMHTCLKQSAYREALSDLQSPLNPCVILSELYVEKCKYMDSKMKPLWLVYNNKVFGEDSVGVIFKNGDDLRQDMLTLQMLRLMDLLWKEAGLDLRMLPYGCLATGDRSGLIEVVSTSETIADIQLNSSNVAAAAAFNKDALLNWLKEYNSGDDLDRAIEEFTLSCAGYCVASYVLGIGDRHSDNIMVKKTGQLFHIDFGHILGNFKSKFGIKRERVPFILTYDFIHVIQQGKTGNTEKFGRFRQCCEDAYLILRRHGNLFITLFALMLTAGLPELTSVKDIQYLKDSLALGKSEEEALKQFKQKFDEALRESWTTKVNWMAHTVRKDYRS

HCT-116 [11] = experiment: Induction of cellular morphological changes in human HCT116 cells assessed as induction of fragmentation at 1 and 10 uM after 24 hrs by Hoechst staining based phase contrast microscopy; format: functional, cell-based; in short: as §2
[12] = biological target: PI3-kinase p110-alpha/p85-alpha (Homo sapiens, UniProt P42336); experiment: Inhibition of p110alpha/p85alpha (unknown origin) using L-alpha-phosphatidylinositol incubated for 40 mins by ADP depletion detection based luciferase assay; format: protein-complex assay
HCT-116 [13] = experiment: Induction of apoptosis in human HCT116 cells assessed as early apoptotic cells level at 1 uM after 24 hrs by annexin V-FITC/propidium iodide staining based flow cytometry (reference value: 4.36%); format: functional; in short: as §3
[14] = Inhibition of PI3K-mediated PI3K/Akt/mTOR pathway in human HCT116 cells assessed as reduction in Akt Ser473 phosphorylation at 10 uM incubated for 1 hr by Western blot method; format: cell-based; settings: HCT-116
In short: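 HCT-116 cells were seeded at 5 × 10⁵ per well and grown 16 h at 37 °C, then exposed to 10 µM for 1 h; vehicle control was 0.5% DMSO. Lysates were normalised by BCA, run on 10% SDS-PAGE, transferred to nitrocellulose and probed for AKT and p-Ser473 AKT, with β-actin as loading control. Detection was by chemiluminescence; bands were quantified densitometrically.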

HCT-116 [15] = experiment: Induction of cellular morphological changes in human HCT116 cells assessed as induction of vacuolization at 1 and 10 uM after 24 hrs by Hoechst staining based phase contrast microscopy; format: functional, cell-based; in short: as §2
Mus musculus [16] = experiment: Toxicity in mouse homografted with mouse S180 cells assessed as effect on body weight at 15 mg/kg, po once daily for 8 days; format: organism-based, CCRF S-180; set-up: dose 15 mg/kg, route oral; settings: in vivo, 192 h; in short: as §4
HCT-116 [17] = experiment: Induction of apoptosis in human HCT116 cells at 3 uM after 24 hrs by annexin V-FITC/propidium iodide staining based flow cytometry; format: functional; in short: as §3
HCT-116 [18] = experiment: Induction of cell cycle arrest in human HCT116 cells assessed as accumulation at G2/M phase at 3 uM after 24 hrs by propidium iodide staining based flow cytometry (reference value: 12.98%); format: functional
HCT-116 [19] = experiment: Induction of apoptosis in human HCT116 cells assessed as early apoptotic cells level at 3 uM after 24 hrs by annexin V-FITC/propidium iodide staining based flow cytometry (reference value: 4.36%); format: functional; in short: as §3
Mus musculus [20] = experiment: Toxicity in mouse homografted with mouse S180 cells assessed as effect on body weight at 30 mg/kg, po once daily for 8 days; format: organism-based, CCRF S-180; set-up: dose 30 mg/kg, route oral; settings: in vivo, 192 h; in short: as §4
HCT-116 [21] = experiment: Induction of apoptosis in human HCT116 cells at 1 uM after 24 hrs by annexin V-FITC/propidium iodide staining based flow cytometry; format: functional; in short: as §3
HCT-116 [22] = experiment: Induction of apoptosis in human HCT116 cells assessed as late apoptotic cells level at 1 uM after 24 hrs by annexin V-FITC/propidium iodide staining based flow cytometry (reference value: 3.08%); format: functional; in short: as §3
HCT-116 [23] = experiment: Induction of cell cycle arrest in human HCT116 cells assessed as accumulation at G0/G1 phase at 3 uM after 24 hrs by propidium iodide staining based flow cytometry (reference value: 48.31%); format: functional
HCT-116 [24] = experiment: Induction of cell cycle arrest in human HCT116 cells assessed as accumulation at S phase at 3 uM after 24 hrs by propidium iodide staining based flow cytometry (reference value: 38.71%); format: functional

SMILES: COc1cc2nc(-c3ccc(OC)c(C(N)=O)c3)nc(N3CCOCC3)c2cc1OC
IC50 [2]: 1.9 µM
IC50 (MCF7): 1.22 µM
IC50 [1]: 0.47 µM
IC50 (A549): 9.63 µM

SMILES: CNC(=O)c1cccc(-c2nc(N3CCOCC3)c3cc(OC)c(OC)cc3n2)c1
IC50 (MCF7): 6.2 µM
IC50 [1]: 2.52 µM

SMILES: COc1cc2nc(-c3ccc(Cl)c(C(N)=O)c3)nc(N3CCOCC3)c2cc1OC
IC50 (MCF7): 4.24 µM
IC50 [1]: 2.97 µM

SMILES: COc1cc2nc(-c3cccc(NC(C)=O)c3)nc(N3CCOCC3)c2cc1OC
IC50 (MCF7): 3.49 µM
IC50 [1]: 1.42 µM

SMILES: COC(=O)c1cccc(-c2nc(N3CCOCC3)c3cc(OC)c(OC)cc3n2)c1
IC50 (MCF7): 3.44 µM
IC50 [1]: 1.07 µM

SMILES: COc1cc2nc(-c3cccc(C(=O)O)c3)nc(N3CCOCC3)c2cc1OC
IC50 (MCF7): > 20 µM
IC50 [1]: 12.5 µM

SMILES: COc1cc2nc(-c3cccc(C(=O)N(C)C)c3)nc(N3CCOCC3)c2cc1OC
IC50 (MCF7): 5.01 µM
IC50 [1]: 4.73 µM

SMILES: COc1cc(C(N)=O)cc(-c2nc(N3CCOCC3)c3cc(OC)c(OCC(=O)N4CCN(C)CC4)cc3n2)c1
IC50 (MCF7): 18.7 µM
IC50 [1]: 9.44 µM

The next lines start with results.

IC50 (MCF7): 6.93 µM
SMILES: COc1cc2nc(-c3cc(OCc4ccccc4)cc(C(N)=O)c3)nc(N3CCOCC3)c2cc1OC
IC50 [1]: 3.83 µM

IC50 (MCF7): > 20 µM
SMILES: COCCOc1cc2nc(-c3cc(OC)cc(C(N)=O)c3)nc(N3CCOCC3)c2cc1OC
IC50 [1]: 2.7 µM

IC50 (MCF7): 24.4 µM
SMILES: COc1cc(C(N)=O)cc(-c2nc(N3CCOCC3)c3cc(OC)c(OCC(=O)N4CCOCC4)cc3n2)c1
IC50 [1]: 6.48 µM

IC50 (MCF7): 8.52 µM
SMILES: COc1cc(C(N)=O)cc(-c2nc(N3CCOCC3)c3cc(OC)c(OCC4CCOCC4)cc3n2)c1
IC50 [1]: 3.14 µM

IC50 (MCF7): 14.9 µM
SMILES: CNC(=O)COc1cc2nc(-c3cc(OC)cc(C(N)=O)c3)nc(N3CCOCC3)c2cc1OC
IC50 [1]: 21.7 µM

IC50 (MCF7): 6.38 µM
SMILES: COc1cc(C(N)=O)cc(-c2nc(N3CCOCC3)c3cc(OC)c(OCCN4CCCCC4)cc3n2)c1
IC50 [1]: 1.28 µM

IC50 [5]: 0.465 µM
IC50 [7]: 0.33 µM
IC50 (PI3K p110 beta/p85 alpha): 0.128 µM
IC50 [12]: 0.096 µM
IC50 (MCF7): 1.09 µM
IC50 (A549): 1.68 µM
SMILES: COc1cc2nc(-c3cc(OC(F)(F)F)cc(C(N)=O)c3)nc(N3CCOCC3)c2cc1OC
Activity (HCT-116 [3]): Active
Activity (HCT-116 [4]): Active
Activity (HCT-116 [6]): 7.59%
inhibition in vivo at 30 mg/kg (CCRF S-180 [8]): 64.2%
Activity (HCT-116 [9]): Active
inhibition in vivo at 15 mg/kg (CCRF S-180 [10]): 49.3%
Activity (HCT-116 [11]): Active
IC50 [2]: 0.6 µM
Activity (HCT-116 [13]): 11.5%
inhibition [14]: Active
Activity (HCT-116 [15]): Active
IC50 [1]: 0.3 µM
Activity (Mus musculus [16]): Non-toxic
Activity (HCT-116 [17]): 27.3%
Activity (HCT-116 [18]): 23.19%
Activity (HCT-116 [19]): 16.25%
Activity (Mus musculus [20]): Non-toxic
Activity (HCT-116 [21]): 22.7%
Activity (HCT-116 [22]): 6.76%
Activity (HCT-116 [23]): 56.69%
Activity (HCT-116 [24]): 20.11%
